For this data set, the system named is MS2 coat protein. Nature of the data set: apparent Kd, MS2 coat protein; higher = weaker binding; RNA-MaP array; FMN 200 µM where present. The procedure, abridged: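 The apparent Kd comes from binding curves fitted cluster by cluster, filtered, and summarised as a median. Those curves followed SNAP-549-labelled MS2 coat protein from 0.7 or 1.5 nM, doubling to 3 µM, on Illumina sequencing-chip clusters where stalled E. coli RNA polymerase had transcribed the designs, without and then with constant ligand. The buffer was 100 mM Tris-HCl pH 7.5, 80 mM KCl, 4 mM MgCl2, BSA, DTT, yeast tRNA and Tween-20, and green signal was normalised to red-channel RNA signal and control-cluster median Fmax.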

Where [1] appears, read: designed as: OFF switch for flavin mononucleotide, no ligand.
Setting [2] is: ligand present: flavin mononucleotide, designed as: OFF switch for flavin mononucleotide.
The mark [3] stands for this setting: designed as: ON switch for flavin mononucleotide, no ligand.
Where [4] appears, read: ligand present: flavin mononucleotide, designed as: ON switch for flavin mononucleotide.

As usually defined, the apparent Kd is a dissociation constant that holds for the conditions of the assay.

Take “ACGUGUCGUGUAGGAUAUGACACAGGAAACUGGUCAGAAGGACAUGAGGAUCACCCAUGUAAAGUGUUUAAGGAUGACGUAUGC”: the “apparent Kd” value under setting [1] was found to be 49.9 nM and the “apparent Kd” value under setting [2] amounted to 151 nM.

“GUAGCUAUCGGAGGAUAUUCAUACCGGAAACGGACAUGAGGAUCACCCAUGUGGCGAAAGACUUGGGAGAAGGCCGAUAGCUAC”: the “apparent Kd” value was found to be 183 nM under setting [3] and 35.5 nM under setting [4].

“CCUGGAUCAUGAGGAUAUGGUACCUUAUUGGUACCAGAAGGCAUGUCUCUUGACAUGAGGAUCACCCAUGUAAUAAAUUCCAGG”: the “apparent Kd” value runs as follows: under setting [3], 841 nM; under setting [4], 114 nM.

In the case of “UUUGGGUGGCUGGAGGAUAUUCUUGUGGUUACAUGAGGAUCACCCAUGUGUCGCGCGGUACGCGAGGAGAAGGCUGGCGGCCGUU”, the “apparent Kd” value was found to be 327 nM under setting [3] and 56.2 nM under setting [4].

As for “CACCGACCCUAUGUGUUCUAAACAUGAGGAUCACCCAUGUAUAGAAGGGUCUUCGCGAAACGCAGACAGGAUAUGUACAGGAGU”, the “apparent Kd” value is, setting by setting: under setting [1], 7.23 nM; under setting [2], 13.6 nM.

Turning to “UUAUUGUGAGGAUAUCAGGUGUGCUAGCGUACUGGUACAUCUGAGAAGGCACAUGAGGAUCACCCAUGUUUCUU”, the “apparent Kd” value by setting is: under setting [1], 23.4 nM; under setting [2], 66.9 nM.

With “CUUUAGUGAGGAUAUCAGUAGUAAUACAAUAGUAUUAUUACUGAGAAGGCACAUGAGGAUCACCCAUGUUCCUC”, the “apparent Kd” value came to 29.4 nM under setting [1] and 120 nM under setting [2].

In the case of “UGAUAGGACAGAGGAUAUGCCGAUAGGAUUUACUAUCGAAGAAUCCUCACAUGAGGAUCACCCAUGUAGAAGGCUGUCCUAUCU”, the “apparent Kd” value is, setting by setting: under setting [1], 7.36 nM; under setting [2], 35.9 nM.

“UAAACAUGAGGAUCACCCAUGUUAUGAUCGGUUGAUGAAAGUGAGGAUAUACAAAAUUUUAUGGAGUAGAAGGCACUGGGUUCU”: the “apparent Kd” value reads like this: under setting [3], 31.1 nM; under setting [4], 29.9 nM.

“AUAUGUGUCGAGAAGGGCUCACGUAACGGAACAGCAGGAUAUCGACAUGAGGAUCACCCAUGUCGGAACGAACGGAUCUUUACU”: the “apparent Kd” value runs as follows: under setting [1], 7.22 nM; under setting [2], 8.53 nM.

For “UCACAGUGUCGUUAUCCGUAGCGAACAUGAGGAUCACCCAUGUAGGAUAUGUUAUUAAACUAAUAACAGAAGGACGUUGGUCGG”, the “apparent Kd” value by setting is: under setting [1], 36.7 nM; under setting [2], 220 nM.

For “GGGUACAUCGGAGGAUAUCAUGUAAAUACAUGAGGAUCACCCAUGUCGAUGCAGACAUCGGAGAUUGAGAAGGCCGAUGUACCG”, the “apparent Kd” value under setting [3] stood at 974 nM and the “apparent Kd” value under setting [4] came out at 78.4 nM.

Consider “AACAAGUGAGGAUAUGAUAAUACAACAAACAAACAUCUACAUCAGAAGGCACAUGAGGAUCACCCAUGUUAAUC”, for which the “apparent Kd” value is 22 nM under setting [1] and 27.2 nM under setting [2].

“CUUUAGUGAGGAUAUCAGUAGUAGAACAAUAGUACUACUACUGAGAAGGCACAUGAGGAUCACCCAUGUUCCUC”: the “apparent Kd” value runs as follows: under setting [1], 31 nM; under setting [2], 157 nM.

Consider “GGGUACAUCGGAGGAUAUCAUGUAAAUACAUGAGGAUCACCCAUGUCGAUGGAGACAUCCGAGAUUGAGAAGGCCGAUGUACCG”, for which the “apparent Kd” value was found to be 29.3 nM under setting [3] and 13.3 nM under setting [4].

Take “UGACACAUGAGGGUCUCCCAUGACAUGAGGAUCACCCAUGUGCAGGAUAUACGUGUGAUGGUAUAGUAGAAGGGCACUCUAUGU”: the “apparent Kd” value was determined as 46.4 nM under setting [1] and 65.8 nM under setting [2].

For “UUAAAUCAUGUAGGAUAUGCAUGGCGAAGCUACGCAGAAGGACAUGAGGAUCACCCAUGUUAAAGCUACCGGAUACGGUGGCAA”, the “apparent Kd” value was found to be 109 nM under setting [1] and 195 nM under setting [2].

In the case of “AAAAAACAUGAGGAUCACCCAUGUAAGGAUAUGCUGAAAAACACGGAAAAAACGUGCAGCAGAAGGUACAAAAG”, the “apparent Kd” value by setting is: under setting [1], 59.5 nM; under setting [2], 85.9 nM.

In the case of “UCGCUGCGAGGAUAUACGUUUGCGCGUUUUCGUUUGCGCGUACAUGAGGAUCACCCAUGUAGAAGGCGCGCGGC”, the “apparent Kd” value under setting [1] was 14.3 nM and the “apparent Kd” value under setting [2] was 14.8 nM.

For the sequence “GUGCGAGUGCCACAGGAUAUACGUGGAUCGACAUGAGGAUCACCCAUGUAUAUCCUAAUAAUUGCGUAGAAGGGUGGUCAGUCGG”, the “apparent Kd” value runs as follows: under setting [3], 786 nM; under setting [4], 289 nM.

Regarding “GGAUUACAUGAGGAUCACCCAUGUGAGGAUAUCGAUGUCCUCAGUGGAGUGCGGGACUCGAGAAGGCACUUGGA”, the “apparent Kd” value worked out at 172 nM under setting [1] and 169 nM under setting [2].

Regarding “GAGUGACACCAGAAGGGCCAGGAAAGAACACUGGUAGGAUAUGGAGCGCCCUCGUAACGACCGACAUGAGGAUCACCCAUGUCC”, the “apparent Kd” value came to 117 nM under setting [3] and 28.1 nM under setting [4].

Turning to “AAAAAGCGAGGAUAUGCGGGCGGGUGCGGCCAGCCGAUGUGACAUGAGGAUCACCCAUGUAGAAGGCGCAAAAA”, the “apparent Kd” value is, setting by setting: under setting [1], 12.3 nM; under setting [2], 15.1 nM.

For “GACUCGCGCACAGGAUAUCCACGUAGCGGACGUGGAGAAGGGUGACAUGAGGAUCACCCAUGUACGUGAGUCUAGAUCACUUCC”, the “apparent Kd” value turned out to be 40.2 nM under setting [3] and 22.8 nM under setting [4].

For the sequence “CUUUAGUAAGGAUAUCAGCUUAGGAGGUUGGUAAUGAGAGCUGAGAAGGUACAUGAGGAUCACCCAUGUUAGUU”, the “apparent Kd” value worked out at 17.3 nM under setting [1] and 19.7 nM under setting [2].

Turning to “CUCGAGUGAGGAUAUUGAAUCGGCGGCUGACCGCACGAGCUCGAGAAGGCACAUGAGGAUCACCCAUGUGGGUC”, the “apparent Kd” value reads like this: under setting [1], 15.2 nM; under setting [2], 27.3 nM.

Regarding “CUCAUGUGAGGAUAUCAGUAGUAAAAAAAUAAAAUUACUACUGAGAAGGCACAUGAGGAUCACCCAUGUACCUU”, the “apparent Kd” value runs as follows: under setting [1], 70.7 nM; under setting [2], 72 nM.

Turning to “CAGCAAAGGUAGAAGGCAGUACUGAUACAGUACUGAGGAUAUACAUGAGGAUCACCCAUGUUCUUCAGCUGGAAAUAAAUAAAA”, the “apparent Kd” value is 8.98 nM under setting [1] and 134 nM under setting [2].

Take “GUGUGCUGAGGAUAUACAUAGGAAGAGAAGAGAAGAGAAGGACAUGAGGAUCACCCAUGUAGAAGGCAGAGUGU”: the “apparent Kd” value turned out to be 28.2 nM under setting [1] and 33.3 nM under setting [2].

“CCAAGGAGAGGAUAUACACGGUUAUGGCCUCUUGAGUGGCGACAUGAGGAUCACCCAUGUAGAAGGCUCAGGGC”: the “apparent Kd” value was 20.2 nM under setting [1] and 57.4 nM under setting [2].

In the case of “UACAUGAGGAUCACCCAUGUUUUGUCGUGUAUGGUAUUUAUCUAGGAUAUCAAUUUGUAUAUUUAUGAGAAGGAGAAUAUUAAU”, the “apparent Kd” value reads like this: under setting [1], 34.5 nM; under setting [2], 39.6 nM.

Turning to “UAUAUAUAGUAAGGAUAUGUAAUUAUUUUAGAAACAGAAGGUACUGACAUGAGGAUCACCCAUGUUUUAGUGUGGGCAUGUAGA”, the “apparent Kd” value was 90.4 nM under setting [1] and 147 nM under setting [2].

Turning to “UGAUAGGACAGAGGAUAUACCGAUAGGAUCUACUAUCGAACAAUUCUCACAUGAGGAUCACCCAUGUAGAAGGCUGUCCUAUCU”, the “apparent Kd” value under setting [1] stood at 15.8 nM and the “apparent Kd” value under setting [2] turned out to be 30.2 nM.

As for “CAGUUCUGAGGAUAUCCACCCUCCUACAUGAGGAUCACCCAUGUUUCCCUCUGGGCUUUCGGAGAAGGCAGUUAUC”, the “apparent Kd” value by setting is: under setting [1], 52.5 nM; under setting [2], 43.6 nM.

Regarding “AUUAUGUUAGGAUAUGCUUAUGGUGGAUAGUCGGAUAUGAUGCAGAAGGGACAUGAGGAUCACCCAUGUACUGA”, the “apparent Kd” value under setting [1] came to 22.4 nM and the “apparent Kd” value under setting [2] was determined as 22.1 nM.

As to “ACUGAAGUCACAGGAUAUCAUAUGUCGGCACAUUGAGAAGGGUGACUGGGCUACAUGAGGAUCACCCAUGUGCCGUCGUAACAA”, the “apparent Kd” value under setting [3] is 104 nM and the “apparent Kd” value under setting [4] is 80.4 nM.

On to “CACAAGAAAGUCGAACGUGUAACGAGAAGGUCUACAUCACAACAUGAGGAUCACCCAUGUGAUAAGAAGGAUAUUGUUGCGCGG”, for which the “apparent Kd” value was 8.76 nM under setting [1] and 8.32 nM under setting [2].

“UGUUGUAUUACAGGAUAUCUAUUGAUUUUAUUUAGAGAAGGGUAUUCACAUGAGGAUCACCCAUGUAUAUACGAGGAAGUUGUG”: the “apparent Kd” value reads like this: under setting [3], 54.6 nM; under setting [4], 62.7 nM.

“GGUUUGGGAGGAUAUGGCUUGAAUGACAUGAGGAUCACCCAUGUAAGUGGAUCUUCCGGGCCAGAAGGCUCGGGCC”: the “apparent Kd” value is 63.8 nM under setting [1] and 136 nM under setting [2].

In the case of “CCACGAGACUAAGGAUAUGGAGUGUCAACAUAAAACAUGAGGAUCACCCAUGUAAAGAGUACGAUUCAGAAGGUAGAGACGUGG”, the “apparent Kd” value worked out at 38.3 nM under setting [3] and 23.7 nM under setting [4].

Regarding “ACAUGAGGAUCACCCAUGUUAUCUGGGACUUCAAUUAUUUCUAGAAGGCUGUUUACUUGUUAGUCAGAGGAUAUAGAAUUAAAU”, the “apparent Kd” value under setting [1] stood at 31.1 nM and the “apparent Kd” value under setting [2] was found to be 32.3 nM.

“CACGAUGAUGUAGGAUAUAUGCUGGAAUACAGCAUAGAAGGACAUGAGGAUCACCCAUGUAAAGUGUCUCCAAAUAACAUCGUG”: the “apparent Kd” value by setting is: under setting [1], 30.3 nM; under setting [2], 77.5 nM.

On to “ACAGGCUUCGAGAAGGACAUGAGGAUCACCCAUGUGCGUGUGAAGCAGCCGUGAGGCUGCAUCAUGUAGGAUAUCGGAGUCUGA”, for which the “apparent Kd” value worked out at 75.5 nM under setting [1] and 559 nM under setting [2].

As for “CAGGUCUGAGGAUAUCCAUCCUCCUACAUGAGGAUCACCCAUGUUUCCCUCUGGGUUUUCGGAGAAGGCAGUUUUU”, the “apparent Kd” value was determined as 749 nM under setting [1] and 525 nM under setting [2].

Regarding “AUAUCUAUAUCAGGAUAUGGACAGGCCUGUCCGUAUUGAGACAGUAACAUGAGGAUCACCCAUGUCCAGAAGGGAUCGAUAUAU”, the “apparent Kd” value reads like this: under setting [1], 38.6 nM; under setting [2], 41.8 nM.

For the sequence “UAUUUAUAAUAUUUUAACAUGAGGAUCACCCAUGUCGCUAGACAGGAUAUAUUUUAUUUUUUUAAGUAGAAGGGUCAUAGAUUU”, the “apparent Kd” value amounted to 75.1 nM under setting [3] and 96.9 nM under setting [4].

Turning to “UGUUGUAUUACAGGAUAUCUAUUGUUUUUAAUUAGAGAAGGGUAUUCACAUGAGGAUCACCCAUGUAUAUACGAGGAAGUUGUG”, the “apparent Kd” value under setting [3] turned out to be 50.5 nM and the “apparent Kd” value under setting [4] was found to be 53.4 nM.

For “AUACCACGAGGAUAUCGUCUAUAAUACAUGAGGAUCACCCAUGUUAUAUAUGUAAUGUUUCGAGAAGGCGUGUUUU”, the “apparent Kd” value is 16.6 nM under setting [1] and 12.9 nM under setting [2].

Values taken from the EternaBench riboswitch data.
